# High-throughput results (PubChem BioAssay)
# Hits are enriched below; roughly 2.4% of the tested compounds scored in any of these assays.
# HNF4A DNA FP = change in binding of human HNF4A to DNA, primary screen, biochemical, fluorescence polarization, FITC-DNA; Hepatocyte nuclear factor 4-alpha (Homo sapiens), P41235; 1 h; activity change, % at 10 µM; 0.3% of 360,000 active; AID 1224865, 2016; in the data active = activity change above about 30%, passing the limit was not always enough
# Rpn11 inh = Rpn11 (PSMD14) deubiquitinase inhibitors, primary screen, biochemical, fluorescence polarization, uHTS. AID 588493, 2011. 26S proteasome non-ATPase regulatory subunit 14 (Homo sapiens), O00487. 0.59% of 360,000 active. human 26S proteasome, Ub4-pepOG fluorescence polarization; 20S core pre-blocked with epoxomicin. inhibition, % at 20 µM;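 active = inhibition at 20 µM, scaled to each plate's controls, above about 33%, limit read from the data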
# Neddyl block = inhibitors of cullin neddylation, primary screen, biochemical, TR-FRET, uHTS, NAE and Ubc12; NEDD8-conjugating enzyme Ubc12 (Homo sapiens) + NEDD8-activating enzyme E1 regulatory …; inhibition, % at 25 µM; 0.58% of 360,000 active; AID 651699, 2012; in the data active = inhibition above about 36%
# CSN inh = inhibitors of CSN-mediated cullin deneddylation, primary screen, biochemical, fluorescence polarization, uHTS; inhibition, % at 12.5 µM; COP9 signalosome complex subunit 5 (Homo sapiens), Q92905; 0.38% of 360,000 active; Purified CSN, SCF-Nedd8-OG deneddylation;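 active = pattern-corrected inhibition above about 35%, with an unprinted fluorescence ratio check between 0.5 and 1.5, limit read from the data, passing the limit was not always enough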;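 also: 0% = enzyme with substrate and 100% = substrate without enzyme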
#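 Assay system: Purified human Csn5 enzyme expressed in HEK293T cells | Amount: Enzyme 0.24 nM | Measured by: Fluorescence polarization readout | Medium: Tris/NaCl/DTT buffer, pH 7.5 | Compound dosing: One concentration, 12.5 µM, 0.25% DMSO | Times: 90 min incubation of compound, enzyme and substrate at room temperature | Control set: no-enzyme wells high, enzyme-with-substrate wells low | Read-out: % inhibition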
# PREPL inh = PREPL enzyme inhibitors, primary screen, biochemical, fluorescence polarization | inhibition, % at 5.96 µM | 0.68% of 320,000 active | AID 2751, 2010 | recombinant PREPL, fluorescence polarization activity-based probe; in the data active = inhibition above about 43%;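 also: 0% = enzyme with DMSO and 100% = wells lacking enzyme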
# TbMetRS inhib = T. brucei MetRS inhibitors, primary screen, biochemical, luminescence. AID 624268, 2012. purified T. brucei MetRS, ATP depletion, Kinase-Glo luminescence. 0.4% of 360,000 active. methionyl-tRNA synthetase (Trypanosoma brucei brucei). inhibition, % at 11.9 µM;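 active = inhibition above a per-plate cutoff of the control wells' mean inhibition plus 3 SD, cut at about 5.5% in these data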;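 also: 0% = DMSO wells median and 100% = median of wells with control inhibitor compound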
#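 Material: T. brucei methionyl-tRNA synthetase, purified; reagent: substrates ATP, L-methionine and bulk Escherichia coli tRNA; dosing: 11.9 µM single point; timing: 15 min plus 2 h at 25 °C; detection: luminescence of leftover ATP; evaluation: % inhibition; control set: DMSO-only wells as low control; replicates: singlicate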
# Rpn11 inh conf = Rpn11 (PSMD14) deubiquitinase inhibitors, confirmation, biochemical, fluorescence polarization, single concentration; 29% of 1,900 active; inhibition, % at 20 µM; shares compounds with Rpn11 inh; purified human 26S proteasome, Ub4-pepOG fluorescence polarization; proteasome pretreated with epoxomicin
# MMP-2 counter = MMP-2 enzyme inhibition, confirmation, counter-screen for RPN11 inhibitor project, biochemical, fluorescence, single concentration. shares compounds with Rpn11 inh. recombinant MMP-2, FRET peptide cleavage fluorescence. inhibition, % at 20 µM. 4% of 1,900 active. AID 602330, 2012;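 also: human MMP-2 activated beforehand with APMA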
# Target sequence (P08253 whole entry, looked up): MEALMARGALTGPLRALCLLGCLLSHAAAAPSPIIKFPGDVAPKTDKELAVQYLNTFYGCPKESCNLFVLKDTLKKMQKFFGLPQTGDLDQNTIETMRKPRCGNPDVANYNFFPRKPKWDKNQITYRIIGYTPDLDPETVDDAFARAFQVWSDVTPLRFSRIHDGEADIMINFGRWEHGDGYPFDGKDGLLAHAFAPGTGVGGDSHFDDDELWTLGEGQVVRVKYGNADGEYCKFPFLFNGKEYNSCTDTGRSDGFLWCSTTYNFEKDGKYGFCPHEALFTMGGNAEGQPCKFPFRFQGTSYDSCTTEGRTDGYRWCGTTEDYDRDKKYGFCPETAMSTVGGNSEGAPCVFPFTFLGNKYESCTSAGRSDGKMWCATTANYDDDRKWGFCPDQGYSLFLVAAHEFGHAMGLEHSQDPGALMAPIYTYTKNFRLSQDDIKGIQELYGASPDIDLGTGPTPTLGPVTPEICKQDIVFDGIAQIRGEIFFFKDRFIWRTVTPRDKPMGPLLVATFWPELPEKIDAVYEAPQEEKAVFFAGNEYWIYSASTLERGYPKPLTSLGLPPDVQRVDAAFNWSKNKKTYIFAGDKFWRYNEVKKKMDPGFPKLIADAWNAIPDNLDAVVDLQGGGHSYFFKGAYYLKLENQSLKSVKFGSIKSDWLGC
# Thrombin inh = bovine thrombin protease inhibition, confirmation, counter-screen for Rpn11 inhibitor project, biochemical, fluorescence polarization, single concentration. bovine thrombin cleavage of Ub4-pepOG. inhibition, % at 20 µM. 13% of 1,900 active. shares compounds with Rpn11 inh;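 active = mean inhibition at least 40% at 20 µM, or signal 3 deviations below plate average, so some actives read negative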;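 also: plate controls were thrombin with DMSO for no effect and buffer wells lacking thrombin for full effect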
# * marks the source's active call; other numbers are inactive results; i = inactive; · = not tested or not shown. Rule as the data show it, unless noted: active = inhibition above about 40%; inactive = the rest.
SMILES,HNF4A DNA FP,Rpn11 inh,Neddyl block,CSN inh,PREPL inh,TbMetRS inhib,Rpn11 inh conf,MMP-2 counter,Thrombin inh
O=C(NC1CCCCC1)C1CCCN1S(=O)(=O)c1cccc2nsnc12 (stereo unspecified),1,2,-26,-2,7,0,·,·,·
O=C(COc1ccccc1)N[C@@H]1c2ccccc2CC[C@@H]1OCc1ccccc1,1,-4,-4,1,·,2,·,·,·
O=C(CN1C(=O)NC2(CCCCCC2)C1=O)N1CCN(c2ccccc2)CC1,1,0,-1,7,21,0,·,·,·
COc1ccc(N=C2S/C(=C\c3ccco3)C(=O)N2CC(C)C)cc1,1,8,-5,7,1,0,·,·,·
O=C(COc1ccc([N+](=O)[O-])cc1)Nc1cccc2nsnc12,27,75*,-321,16,13,0,4,-3,5
Cc1cc(C)c(S(=O)(=O)N2C[C@H]3CON(C)[C@H]3C[C@H]2c2ccc(N3CCCCC3)cc2)c(C)c1,28,77*,-6,14,·,-1,96*,-26,87*
Cn1c(=O)oc2cc(S(=O)(=O)N3CCc4ccccc43)ccc21,-1,2,-5,0,-2,0,·,·,·
Cc1cc(=O)oc2cc(OCC(=O)N3CCOCC3)c(Cl)cc12,0,1,·,-3,4,0,·,·,·
Cc1ccc2nc(C)cc(Nc3ccc([N+](=O)[O-])cc3)c2c1,5,45*,-15,4,8,0,34,-10,-5
CC(C(=O)Nc1ccc(C(=O)O)c(O)c1)N1C(=O)/C(=C\c2ccco2)SC1=S (stereo unspecified),-14,74*,-2,53*,5,1,45*,34,-6
C=CCn1c(=NC(=O)c2sc3ccccc3c2Cl)sc2cc(S(N)(=O)=O)ccc21,3,49*,34,20,-14,-1,49*,-19,0
COc1cc(/C=C2/CCC/C(=C\c3cc(O)c(OC)c(Cl)c3)C2=O)cc(Cl)c1O,15,64*,17,9,7,0,7,47*,5
Cc1cc(NC(=O)CS(=O)(=O)c2cn(Cc3cccc(C(F)(F)F)c3)c3ccccc23)no1,2,-3,-10,31,·,0,·,·,·
O=C(N/N=C/c1ccncc1)c1ccc(NC(=O)c2cccc(Cl)c2)cc1,31,52*,2,78*,-4,0,19,-32,-10
COc1ccc(CNCc2cn(-c3cccc(F)c3)nc2-c2ccc(C)o2)cc1,31,43*,17,12,24,-1,4,-9,-16
CCOC(=O)c1c(-c2cc(OC)c(OC)c(OC)c2)csc1N,-1,4,3,-1,·,0,·,·,·
CN(C)/C=C/C(=O)c1ccc(OCCN(C)c2ccccn2)cc1,0,0,-11,2,12,0,·,·,·
Cc1ccc2nc(N3C(=O)C(O)=C(C(=O)c4ccco4)C3c3ccc(C)o3)sc2c1 (stereo unspecified),7,32,5,21,35,-2,·,·,·
O=C(N/N=C/c1cn(-c2ccccc2)nc1-c1ccc2c(c1)OCCO2)c1ccncc1,0,82*,25,7,-4,0,15,-8,-7
C/C=C/c1cccc(-c2nc(C(=O)NC3CCCC3)cc3c2[C@@H](CCO)N(S(=O)C(C)(C)C)C3)c1 (stereo partly specified),13,15,9,8,·,0,·,·,·
Cc1cc(C)n(C(=O)CNC(=O)/C=C/c2ccccc2)n1,11,72*,-7,3,-4,1,-17,-18,-20
